From paper PMC5569452 (Iranian Journal of Basic Medical Sciences, 2017)
Counter-ions that a name gives are not always drawn.

What was measured:
isolated rat atria [1] = assay: Spontaneously beating isolated rat atria, atria contraction force
isolated rat atria [2] = assay: Spontaneously beating isolated rat atria, atria contraction rate; conditions: for ACR increase, percentage over the base line: compound alone, 100 μM; for isoprenaline-induced ACR in presence of compound: isoprenaline 10^-6 M + compound 10^-4 M
Summary of the method: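 Male Wistar rats (250-350 g) given reserpine 5 mg/kg i.p. 24 hr before euthanasia; thiopental 80 mg/kg i.p. anaesthesia. Whole atria hung at ~0.5 g resting tension in Krebs-Henseleit (95% O2/5% CO2, 37 °C, pH 7.4), equilibrated 30 min. Solvent or test compound (10 or 100 μM) added; after 20 min, cumulative isoprenaline. Contractions counted per minute; % increase over baseline; mean ± SEM, 5-6 experiments.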

PDE3A = PDE3A (Homo sapiens, UniProt Q14432); assay: PDE assay kit; type: biochemical
[3] = Cont: solvent + 1 μM isoprenaline (isoprenaline alone)
[4] = compound 100 μM, cumulative isoprenaline

PDE3A, sequence (Q14432 whole entry): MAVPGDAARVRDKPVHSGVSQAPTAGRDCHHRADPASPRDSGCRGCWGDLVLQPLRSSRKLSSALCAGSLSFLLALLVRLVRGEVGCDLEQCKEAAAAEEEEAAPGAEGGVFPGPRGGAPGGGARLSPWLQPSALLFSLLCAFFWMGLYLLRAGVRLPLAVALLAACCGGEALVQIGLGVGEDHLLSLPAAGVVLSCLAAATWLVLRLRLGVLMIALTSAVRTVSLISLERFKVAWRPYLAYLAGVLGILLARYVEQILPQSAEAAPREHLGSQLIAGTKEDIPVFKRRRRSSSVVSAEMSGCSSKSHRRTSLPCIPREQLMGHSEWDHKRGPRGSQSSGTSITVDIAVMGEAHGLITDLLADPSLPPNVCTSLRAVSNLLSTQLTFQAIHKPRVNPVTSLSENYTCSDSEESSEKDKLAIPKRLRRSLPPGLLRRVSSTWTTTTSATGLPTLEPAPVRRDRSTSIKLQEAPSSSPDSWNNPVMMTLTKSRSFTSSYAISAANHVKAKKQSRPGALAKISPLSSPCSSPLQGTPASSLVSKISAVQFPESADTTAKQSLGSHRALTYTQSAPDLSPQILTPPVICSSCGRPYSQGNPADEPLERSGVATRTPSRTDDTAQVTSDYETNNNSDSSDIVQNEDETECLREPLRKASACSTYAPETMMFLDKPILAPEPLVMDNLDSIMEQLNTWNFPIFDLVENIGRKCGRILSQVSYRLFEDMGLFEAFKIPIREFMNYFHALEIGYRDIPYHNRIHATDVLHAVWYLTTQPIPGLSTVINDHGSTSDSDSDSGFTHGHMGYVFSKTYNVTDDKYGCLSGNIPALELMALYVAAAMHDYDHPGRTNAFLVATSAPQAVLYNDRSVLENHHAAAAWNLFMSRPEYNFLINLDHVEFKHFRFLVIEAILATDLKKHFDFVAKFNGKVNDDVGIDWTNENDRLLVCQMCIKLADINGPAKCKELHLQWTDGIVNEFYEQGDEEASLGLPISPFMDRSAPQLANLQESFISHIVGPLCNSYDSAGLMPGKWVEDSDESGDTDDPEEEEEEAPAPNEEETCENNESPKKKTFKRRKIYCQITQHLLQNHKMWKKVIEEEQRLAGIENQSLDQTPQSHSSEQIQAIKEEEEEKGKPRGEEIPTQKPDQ

For `CN(C(=O)CCCOc1ccc2[nH]c(=O)ccc2c1)C1CCCCC1` [cilostamide, 4-(1,2-dihydro-2-oxoquinolin-6-hydroxy)-N-cyclohexyl-N-methylbutanamide], the “maximum ACFmax in combination with isoprenaline” value (isolated rat atria [1]; compound + isoprenaline 3×10^-6 M) was 25±5 % HSBL, the “maximum ACFmin in combination with isoprenaline” value (isolated rat atria [1]; compound + isoprenaline 10^-6 M) was 39 ±7 % HDBL and the “potentiation of the effect of isoprenaline on ACF” value (isolated rat atria [1]; compound added 20 min before isoprenaline) was “about 2.86 fold”. The “ACFmax within 20 min” value (isolated rat atria [1]; compound alone, 100 μM, 20 min) was 11±6 % HSBL, the “ACFmin within 20 min” value (isolated rat atria [1]; compound alone, 100 μM, 20 min) was 16±6 % HDBL and the “ACFmax at the beginning of adding the compound” value (isolated rat atria [1]; compound alone, 100 μM) was 24±9 % HSBL. For the same molecule, the “ACFmin at the beginning of adding the compound (initial decrease)” value (isolated rat atria [1]; compound alone, 100 μM) was 9±4 % HDBL, the “ACR increase, percentage over the base line” value (shortened to “ACR increase, percentage”) (isolated rat atria [2]) was 42±10% and the “isoprenaline-induced ACR in presence of compound” value (isolated rat atria [2]) was 51±11 % HSBL.

For `Cc1cc(=O)[nH]c2ccc(OCCCC(=O)N3CCCC3)cc12` [mc6, 6-(4-oxo-4-(pyrrolidin-1-yl)butoxy)-4-methylquinolin-2(1H)-one], the “ACF increase, percentage over the base line” value (isolated rat atria [1]; compound alone, 100 μM) was 11±4%, the “ACR increase, percentage” value (isolated rat atria [2]) was 65±6% and the “isoprenaline-induced ACR in presence of compound” value (isolated rat atria [2]) was 91±6 % HSBL.

`Cc1cc(=O)[nH]c2ccc(OCCCC(=O)N3CCC(C)CC3)cc12` [mc2, 6-(4-(4-methylpiperidin-1-yl)-4-oxobutoxy)-4-methylquinolin-2(1H)-one] was tested, and the “ACF (% increase baseline)” value (isolated rat atria [1]; 10 μM mc2 + 1 μM isoprenaline) was 3±1 % increase baseline, the “ACF (% increase baseline)” value (isolated rat atria [1]; 100 μM mc2 + 1 μM isoprenaline) was 60±5 % increase baseline and the “ACF reached in 20 min” value (isolated rat atria [1]; compound alone, 100 μM, 20 min) was 40±7 % HSBL. For the same molecule, the “ACFmin within 20 min” value (isolated rat atria [1]; compound alone, 100 μM, 20 min) was 36±6 % HDBL, the “ACF change when compound was added (initial)” value (isolated rat atria [1]; compound alone, 100 μM, at addition) was -1.76% and the “ACFmax at the beginning of adding the compound” value (isolated rat atria [1]; compound alone, 100 μM) was “increased continuously from the beginning”. The “ACFmin at the beginning of adding the compound (initial decrease)” value (isolated rat atria [1]; compound alone, 100 μM) was -6 % HDBL, the “isoprenaline-augmented ACF in presence of compound” value (isolated rat atria [1]; isoprenaline 10^-6 M + compound 10^-5 M) was 3±1 % HSBL and the “ACR (% increase baseline)” value (isolated rat atria [2]; 10 μM mc2 + 1 μM isoprenaline) was 50±10 % increase baseline. For the same molecule, the “ACR (% increase baseline)” value (isolated rat atria [2]; 100 μM mc2 + 1 μM isoprenaline) was 6±7 % increase baseline, the “ACR increase, percentage” value (isolated rat atria [2]) was “did not change” and the IC50 (PDE3A) was 2000 nM.

In the case of `CC(C)NCC(O)c1ccc(O)c(O)c1` (stereo not shown) [isoprenaline, isoprenaline hydrochloride], the “ACF (% increase baseline)” value (isolated rat atria [1]; [3]) is reported as 14±6 % increase baseline, the “threshold concentration of ACFmax curve” value (isolated rat atria [1]; isoprenaline alone) is reported as 10^-10 M and the “maximum ACFmax” value (isolated rat atria [1]; isoprenaline alone, 3×10^-8 M) is reported as 21 % HSBL. For the same molecule, the “ACF maximum, higher than systolic base line (HSBL)” value (isolated rat atria [1]; isoprenaline alone, 10^-6 M) was 14±6 % HSBL, the “ACFmin, higher than diastolic base line (HDBL)” value (isolated rat atria [1]; isoprenaline alone, 10^-6 M) was 10.23±5 % HDBL and the “threshold concentration for ACF increase” value (isolated rat atria [1]; isoprenaline alone, cumulative concentrations) was 10^-10 M. The “ACR (% increase baseline)” value (isolated rat atria [2]; [3]) was 68±12 % increase baseline and the “threshold concentration for ACR increase” value (isolated rat atria [2]; isoprenaline alone) was 10^-10 M.

In the case of `Cc1cc(=O)[nH]c2ccc(OCCCC(=O)N3CCC(O)CC3)cc12` [mc3, 6-(4-(4-hydroxypiperidin-1-yl)-4-oxobutoxy)4-methylquinolin-2(1H)-one], the “effect on isoprenaline concentration-response curve (ACF)” value (isolated rat atria [1]; [4]) is reported as “did not change”, the “ACF increase, percentage over the base line” value (isolated rat atria [1]; compound alone, 100 μM) is reported as “did not change” and the “effect on isoprenaline concentration-response curve (ACR)” value (isolated rat atria [2]; [4]) is reported as “did not make any significant changes”. The “ACR increase, percentage” value (isolated rat atria [2]) was “did not change” and the IC50 (PDE3A) was 1000 nM.
